Active and inactive are the calls of the source. No cut-off for these calls is given here.
Experiments:
[1] = Drug metabolism assessed as nitric oxide release in presence of bovine plasma at 200 uM measured after 1 hr by Griess reagent based assay; type: ADME, cell-free, Bos taurus; conditions: cattle
[2] = Stability of the compound in pH 6 phosphate buffer assessed as half life at 200 uM measured after 24 hrs by HPLC analysis; type: physicochemical; conditions: phosphate buffer pH 6, pH 6
[3] = Neuroprotective activity against in OGD/R-induced rat cortical neuron apoptosis assessed as early apoptotic cells pretreated at 1.8 uM for 24 hrs followed by subjected to OGD for 2 hrs measured after 24 hrs under normoxic condition by PI/FITC-H staining based flow cytometry (reference value: 58.46%); type: functional, Cortical neurone
Cortical neurone [4] = assay: Induction of HO-1 mRNA transcript level in OGD/R-induced rat primary cortical neuron pretreated at 1.8 uM for 24 hrs followed by subjected to OGD for 2 hrs measured after 24 hrs under normoxic condition by RT-qPCR analysis; type: functional, tissue-based
In short: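 Primary rat cortical neurons were pretreated with 1.8 μM compound for 24 h, given 2 h OGD, then 24 h normoxic culture. Nrf2, HO-1 and NQO1 mRNA were measured by RT-qPCR. Cytoplasmic and nuclear protein (30 μg/lane) were blotted for Nrf2, with lamin A and β-actin as references, and quantified by densitometry as the nuclear:cytoplasmic ratio. Three independent experiments, mean ± SD.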

Cortical neurone [5] = assay: Neuroprotective activity against in OGD/R-induced rat cortical neuron cytotoxicity assessed as activation of NO/cGMP/PKG pathway by measuring increase in PKG expression pretreated at 1.8 uM for 24 hrs followed by subjected to OGD for 2 hrs measured after 24 hrs under normoxic condition by Western blot analysis; type: functional, tissue-based
Rattus norvegicus [6] = assay: Neuroprotective activity against middle cerebral artery occlusion-induced ischemia-reperfusion injury Sprague-Dawley rat model assessed as decrease in cerebral infarct volume at 950 microg/kg, iv pretreated for 2 hrs followed by reperfusion measured after 24 hrs in presence of PTIO; type: functional, organism-based; conditions: dose 950.0 µg/kg
In short: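 Male SD rats (N = 8/group) were dosed iv at 95, 950 or 9500 μg/kg 2 h before 2 h MCAO (nylon suture, chloral hydrate anesthesia), then reperfused. Where used, PTIO 1 mg/kg iv was given 30 min before compound. At 24 h, blinded assessment covered Longa deficit score, TTC-stained 2 mm sections (infarct area/whole area), and edema by wet/dry weight.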

Rattus norvegicus [7] = assay: Neuroprotective activity against middle cerebral artery occlusion-induced ischemia-reperfusion injury Sprague-Dawley rat model assessed as decrease in cerebral edema degree at 95 to 9500 microg/kg, iv treated immediately reperfusion in presence of PTIO measured after 24 hrs; type: functional, organism-based; conditions: dose 95-9500 µg/kg
In short: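 Male SD rats (12 weeks, 200–220 g; N = 8/group) underwent MCAO under […] (350 mg/kg) using a nylon intraluminal suture for 2 h, then reperfusion. Compound (95, 950 or 9500 μg/kg) was given iv immediately after reperfusion; where used, PTIO 1 mg/kg iv was given 30 min before. At 24 h, blinded scoring covered Longa neurological deficit, TTC infarct area/whole area, and edema from wet/dry brain weight (105 °C, 24 h).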

Rattus norvegicus [8] = assay: Neuroprotective activity against middle cerebral artery occlusion-induced ischemia-reperfusion injury Sprague-Dawley rat model assessed as increase in HO-1 expression in cerebral ischemic penumbra at 950 microg/kg, iv treated immediately reperfusion measured after 24 hrs; type: functional, organism-based; conditions: dose 950.0 µg/kg
In short: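 MCAO rat brain paraffin sections (3 μm) were blocked with 10% goat serum and stained by IHC for NQO-1 and HO-1 (1:200) and phospho-Nrf2 (1:100), with DAB detection and rabbit IgG as negative control. Average optical density of positive cells was scored blinded over five fields per sample.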

Rattus norvegicus [9] = assay: Neuroprotective activity against middle cerebral artery occlusion-induced ischemia-reperfusion injury Sprague-Dawley rat model assessed as increase in AuroraB + cells in cerebral ischemic penumbra at 95 to 950 microg/kg, iv treated immediately reperfusion measured after 24 hrs in presence of PTIO by immunofluoresence assay; type: functional, organism-based; conditions: dose 95-950 µg/kg

Drug metabolism [1]: Metabolite_Detected | half-life at 200 µM [2]: 1.1 h
SMILES: O=C(/C(=C/c1ccccc1)C[N+](=O)[O-])c1ccccc1
Activity [3]: 7.21% | Activity (Cortical neurone [4]): Active | Activity (Cortical neurone [5]): Active | Activity (Rattus norvegicus [6]): inactive | Activity (Rattus norvegicus [7]): inactive | Activity (Rattus norvegicus [8]): Active | Activity (Rattus norvegicus [9]): inactive
